Screening data from PubChem BioAssay.
Rows were chosen to be rich in hits. Some 2% of all compounds tested hit in one or more screens of this group.
M5 antag – CHRM5 antagonism in calcium assay. P08912. CHO-hM5 cells, Fluo-8 calcium fluorescence, ACh EC80. inhibition, % at 3 µM. actives 0.59% (n = 360,000);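 active = inhibition above a per-plate cutoff, the mean of that plate's test compounds plus 3 SD, cut at about 27% in these data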;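 note: 0% = acetylcholine EC80 with DMSO and 100% = DMSO without agonist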
Target sequence (P08912 whole entry, looked up): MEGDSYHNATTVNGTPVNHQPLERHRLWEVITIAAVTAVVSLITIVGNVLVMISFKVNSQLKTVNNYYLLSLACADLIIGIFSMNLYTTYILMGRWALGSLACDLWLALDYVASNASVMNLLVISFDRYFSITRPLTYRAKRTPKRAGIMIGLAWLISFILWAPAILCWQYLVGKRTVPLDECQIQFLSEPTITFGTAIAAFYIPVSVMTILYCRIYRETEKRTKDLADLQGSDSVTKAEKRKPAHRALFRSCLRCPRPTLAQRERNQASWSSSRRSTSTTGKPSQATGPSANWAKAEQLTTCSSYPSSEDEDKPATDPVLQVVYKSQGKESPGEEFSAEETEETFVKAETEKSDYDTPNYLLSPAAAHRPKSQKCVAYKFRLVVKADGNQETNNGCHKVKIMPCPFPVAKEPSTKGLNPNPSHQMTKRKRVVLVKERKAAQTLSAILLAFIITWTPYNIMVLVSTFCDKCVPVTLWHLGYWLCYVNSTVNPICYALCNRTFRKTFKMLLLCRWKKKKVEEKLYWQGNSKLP
CHRM1 antagonist – antagonists of human M1 muscarinic receptor; CHO-K1 hM1, Fluo-8 calcium fluorescence, ACh EC80 antagonist; inhibition, % at 3 µM; actives 1.3% (n = 360,000);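 active = percent inhibition above its own plate's cutoff, namely the mean of that plate's compound wells plus 3 SD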;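 note: peak over basal fluorescence ratio during 140 s after agonist addition; 0% = ACh EC80 plus DMSO and 100% = DMSO alone without agonist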
M5 PAM – potentiates acetylcholine response at human M5 receptor; AID 624038; actives 0.3% (n = 360,000); activation, % at 3 µM; P08912; CHO-K1 hM5, Fluo-8 calcium, ACh EC20 PAM; 0% = ACh EC20, 100% = ACh EC100;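 active = activation above the run cutoff, the mean activation of all test compounds plus 3 SD, cut at about 18% in these data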
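Measured by: Fluo-8 calcium fluorescence; material: human M5 receptor in CHO-K1 cells; schedule: Post-acetylcholine fluorescence recording 140 s; benchmarks: low control EC20 acetylcholine (0%), high control EC100 acetylcholine (100%); read-out: Max/basal fluorescence ratio as % of EC20–EC100 ACh window; compound: single dose, 3 µM nominal final test concentration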
M1 ag – agonists of human M1 muscarinic receptor; actives 0.33% (n = 360,000); activation, % at 3 µM; P11229; CHO-K1 hM1, Fluo-8 calcium fluorescence, agonist mode; 0% DMSO, 100% acetylcholine EC100; AID 588814;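 active = activation above the run's mean compound activation plus 3 SD, cut at about 16% in these data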;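 note: peak over basal fluorescence ratio within a 140 s kinetic read after compound addition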
M5 ag – CHRM5 agonism in calcium assay; CHO-K1 hM5 cells, Fluo-8 calcium fluorescence; 0% DMSO wells, 100% maximal acetylcholine response; activation, % at 3 µM; actives 0.19% (n = 360,000); AID 624037;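 active = activation above the run's mean over test compounds plus 3 SD, cut at about 23% in these data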;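 note: signal is peak over basal fluorescence ratio across the kinetic read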
CHRM1 PAM – positive allosteric modulators of human M1 muscarinic receptor | actives 0.088% (n = 360,000) | activation, % at 3 µM | CHO-K1 hM1, Fluo-8 calcium fluorescence, ACh EC20; 0% = ACh EC20, 100% = maximal ACh | P11229; in the data active = activation above about 19%, passing the limit was not always enough
Starred values were filed as active, the others as inactive.

Results for CCCCn1nnnc1C(CC)N1CCC2(CC1)C(=O)NCN2c1ccccc1 (centres undefined) ?
M5 antag: 1.0; CHRM1 antagonist: -12.4; M5 PAM: -1.6; M1 ag: -5.5; M5 ag: 4.2; CHRM1 PAM: 11.3

Results for CC(C)(C)C(=O)OC[N+](C)(C)CCOC(=O)C(O)(c1ccccc1)C1CCCC1 (centres undefined) ?
M5 antag: 98.7*; CHRM1 antagonist: 98.2*; M5 PAM: -34.2; M1 ag: -6.6; M5 ag: -14.4; CHRM1 PAM: -25.2

Results for Cc1cccc(CN2CCCC(C(=O)c3ccc(C(F)(F)F)cc3)C2)n1 (centres undefined) ?
M5 antag: 9.2; CHRM1 antagonist: 24.4; M5 PAM: -0.8; M1 ag: -11.9; M5 ag: -4.1; CHRM1 PAM: -28.7

How did CN1CCN(CCC(C#N)(c2ccccc2)c2ccccc2)CC1 do in these assays?
M5 antag: 50.1*; CHRM1 antagonist: 98.7*; M5 PAM: -49.4; M1 ag: -6.1; M5 ag: -14.3; CHRM1 PAM: -22.1

What do the screens show for `CCN(CC)CCCOC(=O)C(OC(C)C)(c1ccccc1)c1ccccc1`?
M5 antag: 97.8*; CHRM1 antagonist: 101.8*; M5 PAM: -22.5; M1 ag: -10.4; M5 ag: -4.1; CHRM1 PAM: -32.5

How did O=C(O)C(O)(c1ccccc1)C1CCCC1 (centres undefined) do in these assays?
M5 antag: 1.9; CHRM1 antagonist: -1.0; M5 PAM: -6.6; M1 ag: -1.1; M5 ag: -7.1; CHRM1 PAM: 4.0

What do the screens show for `C[N+](C)(C)CC#CCN1CCCC1=O`?
M5 antag: 97.8*; CHRM1 antagonist: 89.0*; M5 PAM: -13.3; M1 ag: 120.5*; M5 ag: 99.0*; CHRM1 PAM: -12.3

How did c1coc(CN2Cc3ccccc3-n3nncc3C2)c1 do in these assays?
M5 antag: -9.7; CHRM1 antagonist: 0.6; M5 PAM: 6.5; M1 ag: -5.0; M5 ag: -0.6; CHRM1 PAM: 5.1

Results for O=C(c1ccc(C(F)(F)F)cc1)C1CCCN(C2CCSCC2)C1 (centres undefined) ?
M5 antag: -7.2; CHRM1 antagonist: 57.5*; M5 PAM: -11.0; M1 ag: -14.4; M5 ag: -10.3; CHRM1 PAM: -31.8

How did CCOC(=O)[C@@H]1[C@H]2COc3ccc(Br)cc3[C@H]2N2C(=O)N(c3cccc(C)c3)C(=O)[C@]12C do in these assays?
M5 antag: 4.6; CHRM1 antagonist: 1.1; M5 PAM: 0.0; M1 ag: -1.6; M5 ag: -2.3; CHRM1 PAM: 6.1

Results for CCCC(CCC)C(=O)OC[N+](C)(C)CCOC(=O)C(O)(c1ccccc1)C1CCCC1 (centres undefined) ?
M5 antag: 98.9*; CHRM1 antagonist: 99.1*; M5 PAM: -18.7; M1 ag: -12.3; M5 ag: -11.1; CHRM1 PAM: -30.7

How did CCOC(C(=O)OCCCN(CC)CC)(c1ccccc1)c1ccccc1 do in these assays?
M5 antag: 11.9; CHRM1 antagonist: 15.7; M5 PAM: -14.2; M1 ag: -4.4; M5 ag: -9.1; CHRM1 PAM: -19.3

What do the screens show for `O=c1[nH]c(O)c(C=Nc2ccc(Cl)c(C(F)(F)F)c2)c(=O)[nH]1`?
M5 antag: 37.8*; CHRM1 antagonist: 40.8*; M5 PAM: -34.5; M1 ag: -10.9; M5 ag: -25.4; CHRM1 PAM: -25.7

How did Cn1nnc(CC[N+](C)(C)C)n1 do in these assays?
M5 antag: 65.2*; CHRM1 antagonist: 77.0*; M5 PAM: -27.7; M1 ag: 72.6*; M5 ag: 75.7*; CHRM1 PAM: -22.1

What do the screens show for `CN1CN(c2ccccc2)C2(CCN(CCCSc3ccccc3NC(=O)/C=C/c3ccccc3)CC2)C1=O`?
M5 antag: 36.9*; CHRM1 antagonist: 54.6*; M5 PAM: -46.4; M1 ag: 47.4*; M5 ag: 67.8*; CHRM1 PAM: -34.0

What do the screens show for `CCOC(=O)[C@]12Cc3cc(Cl)ccc3[C@H]1N(C(C)C)C(=O)c1ccccc12`?
M5 antag: 5.1; M5 PAM: 10.1; M5 ag: 1.5

Results for CCN(CC)c1ccc(CNCCc2ccc(F)cc2)cc1 ?
M5 antag: 1.3; CHRM1 antagonist: 30.0*; M5 PAM: 2.5; M1 ag: -4.2; M5 ag: -11.8; CHRM1 PAM: -19.6

How did CN(C)P(=NC(=S)c1cccn1C)(N(C)C)N(C)C do in these assays?
M5 antag: 27.3*; CHRM1 antagonist: 32.9*; M5 PAM: -26.0; M1 ag: -11.5; M5 ag: -7.4; CHRM1 PAM: -23.9

Results for CCOC(=O)[C@]12Cc3cc(OC)ccc3[C@H]1N(CCC(=O)OC)C(=O)c1cc(OC)ccc12 ?
M5 antag: -1.4; M5 PAM: 4.0; M5 ag: 2.6

How did O=S(=O)(c1ccccc1)N1Cc2ccccc2-n2nncc2C1 do in these assays?
M5 antag: -9.7; CHRM1 antagonist: 2.7; M5 PAM: -1.9; M1 ag: 2.0; M5 ag: 0.9; CHRM1 PAM: 4.0

What do the screens show for `Cc1cc(Cl)ccc1C(=O)C1CCCN(C2CCSCC2)C1` (centres undefined)?
M5 antag: 10.9; CHRM1 antagonist: 83.8*; M5 PAM: -20.4; M1 ag: -13.4; M5 ag: -9.3; CHRM1 PAM: -33.0

What do the screens show for `CCn1ccnc1CN1CCCC(C(=O)c2cc(C)c(OC)c(C)c2)C1` (centres undefined)?
M5 antag: 9.9; CHRM1 antagonist: 37.6*; M5 PAM: -12.4; M1 ag: -6.3; M5 ag: -15.2; CHRM1 PAM: -20.0

How did COC(=O)C1=C(C(=O)OC)C2OC1c1cc3ccccc3cc12 do in these assays?
M5 antag: 17.0; CHRM1 antagonist: 7.3; M5 PAM: -7.0; M1 ag: -1.8; M5 ag: 0.1; CHRM1 PAM: -0.7

What do the screens show for `CCc1ccc(CNCCc2ccc(F)cc2)cc1`?
M5 antag: 0.5; CHRM1 antagonist: 16.4; M5 PAM: -1.8; M1 ag: -5.1; M5 ag: -2.0; CHRM1 PAM: -20.6

How did O=c1[nH]c2ccccc2n1C1CCN(C(c2cccs2)c2nnnn2-c2ccc3c(c2)OCCO3)CC1 (centres undefined) do in these assays?
M5 antag: 11.9; CHRM1 antagonist: -23.7; M5 PAM: -22.1; M1 ag: 3.1; M5 ag: -1.4; CHRM1 PAM: 7.4

How did CN(C)C(CNC(=O)Cc1c(Cl)cccc1Cl)c1ccccc1 (centres undefined) do in these assays?
M5 antag: 40.9*; CHRM1 antagonist: 96.5*; M5 PAM: -15.6; M1 ag: -15.6; M5 ag: -11.6; CHRM1 PAM: -37.3
